These results are taken from ChEMBL document CHEMBL1141376, “New fluorescent adenosine A1-receptor agonists that allow quantification of ligand-receptor interactions in microdomains of single living cells” (J Med Chem, 2007).

Test [1] deals with T1, Adenosine receptor A1 (Homo sapiens) (UniProt P30542).
T1 sequence (whole entry): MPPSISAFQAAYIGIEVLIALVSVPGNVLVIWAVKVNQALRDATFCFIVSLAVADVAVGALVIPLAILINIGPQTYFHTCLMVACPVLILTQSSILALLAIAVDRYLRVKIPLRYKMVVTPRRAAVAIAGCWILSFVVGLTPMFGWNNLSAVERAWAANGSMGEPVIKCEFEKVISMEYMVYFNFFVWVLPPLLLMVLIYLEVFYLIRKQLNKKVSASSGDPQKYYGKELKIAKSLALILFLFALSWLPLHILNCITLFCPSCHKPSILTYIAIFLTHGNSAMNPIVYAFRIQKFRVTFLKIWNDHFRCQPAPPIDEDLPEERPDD
Description: (§1) Displacement of [3H]DPCPX from human adenosine A1 receptor in CHO cells. In kind it is cell-based. The note with it: concentration not given here. An outline of the steps:
(§2)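 Whole confluent CHO-A1H cells in serum-free DMEM/F12 with competing ligand plus [3H]-DPCPX 1 nM final, 2 h at 37 °C in 5% CO2. Nonspecific binding with 10 µM XAC. Washed twice with cold PBS, scintillant added, counted.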
In general terms: Displacement assays read how much labelled ligand stays bound in the presence of the test substance.

In test [2] the target is T1, Adenosine receptor A1 (Homo sapiens). The test can be described thus: (§3) Agonist activity at adenosine A1 receptor assessed as inhibition of forskolin-stimulated [3H]cAMP accumulation in CHO cells. The class given is functional, cell-based. The conditions noted are these: concentration not given here. An outline of the steps: (§4)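 Clonal CHO cells stably expressing human A1 (CHO-A1H) or human A3 (CHO-A3) grown to confluence in 24-well dishes. Labelled with [3H]adenine 2 h at 37 °C in HEPES-buffered Hank's, washed, rolipram 10 µM 15 min. Agonist 5 min, then forskolin 3 µM a further 10 min. Stopped with HCl; [3H]-cAMP isolated on alumina columns, scintillation counted. pEC50 from sigmoidal fits; triplicate determinations.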
A general note: cAMP levels reflect the balance of adenylyl cyclase and phosphodiesterase activity.

For test [3], the target named is T2, Adenosine receptor A1 (Homo sapiens, UniProt P30542).
T2 sequence (P30542 whole entry): T1 sequence (whole entry)
The description is as §1. The class given is cell-based. The method, boiled down: as §2

In test [4] the target is T1, Adenosine receptor A1 (Homo sapiens). The test can be described thus: Ratio of pEC50 to pKd at human adenosine A1 receptor in CHO cells. In kind it is cell-based. The method, boiled down:
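Derived as the difference between -log EC50 from forskolin (3 µM)-stimulated [3H]-cAMP inhibition in CHO-A1H cells and -log KD from inhibition of 1 nM [3H]-DPCPX binding to intact CHO-A1H cells.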

Test [5] deals with T2, Adenosine receptor A1. The test is described as §3. In kind it is functional, cell-based. The method, boiled down:
as §4

In a further test the target is T3, Adenosine receptor A3 (Homo sapiens, UniProt P0DMS8).
T3 sequence (P0DMS8 whole entry): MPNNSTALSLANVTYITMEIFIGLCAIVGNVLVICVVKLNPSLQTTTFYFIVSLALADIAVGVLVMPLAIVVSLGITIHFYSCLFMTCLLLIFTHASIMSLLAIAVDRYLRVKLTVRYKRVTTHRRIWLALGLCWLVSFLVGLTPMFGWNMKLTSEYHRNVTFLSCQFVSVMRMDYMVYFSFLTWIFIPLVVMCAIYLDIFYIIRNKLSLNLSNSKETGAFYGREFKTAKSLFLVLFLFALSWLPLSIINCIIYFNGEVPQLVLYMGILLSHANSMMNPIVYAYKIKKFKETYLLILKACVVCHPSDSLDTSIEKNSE
Description: Activity at human adenosine A3 receptor assessed as inhibition of forskolin-stimulated cAMP accumulation in CHO cells. In kind it is functional, cell-based. The method, boiled down:
as §4

The target of a further test is Adenosine receptor A2a (Homo sapiens, UniProt P29274). The test can be described thus: Activity at human adenosine A2A receptor assessed as stimulation of [3H]cAMP accumulation in CHO cells. In kind it is functional, cell-based.
Another test concerns the target T4, Adenosine receptor A2b (Homo sapiens, UniProt P29275).
T4 sequence (P29275 whole entry): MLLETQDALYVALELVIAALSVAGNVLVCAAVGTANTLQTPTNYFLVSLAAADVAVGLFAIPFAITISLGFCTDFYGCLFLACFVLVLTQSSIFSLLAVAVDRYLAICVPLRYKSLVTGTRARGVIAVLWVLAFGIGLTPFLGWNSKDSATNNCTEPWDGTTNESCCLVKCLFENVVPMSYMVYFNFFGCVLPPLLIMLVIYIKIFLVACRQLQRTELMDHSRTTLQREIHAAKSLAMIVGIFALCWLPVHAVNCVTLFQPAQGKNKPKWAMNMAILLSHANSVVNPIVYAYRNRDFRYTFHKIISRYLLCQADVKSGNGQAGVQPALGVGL
Description: Activity at human adenosine A2B receptor assessed as stimulation of [3H]cAMP accumulation in CHO cells. The class given is functional, cell-based. The method, boiled down: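 CHO cells expressing human A2B receptor, confluent in 24-well dishes, [3H]adenine-labelled 2 h at 37 °C in HEPES-buffered Hank's, then rolipram 10 µM 15 min. Agonist added 10 min without forskolin. HCl termination, alumina-column isolation of [3H]-cAMP, scintillation counting. pEC50 by sigmoidal curve fitting; each experiment in triplicate.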

The target in test [6] is T2, Adenosine receptor A1. Description: Activity at human adenosine A1 receptor assessed as inhibition of forskolin-stimulated cAMP accumulation in CHO cells. The class given is functional, cell-based. The method, boiled down: as §4

Adenosine receptor A2a, sequence (P29274 whole entry): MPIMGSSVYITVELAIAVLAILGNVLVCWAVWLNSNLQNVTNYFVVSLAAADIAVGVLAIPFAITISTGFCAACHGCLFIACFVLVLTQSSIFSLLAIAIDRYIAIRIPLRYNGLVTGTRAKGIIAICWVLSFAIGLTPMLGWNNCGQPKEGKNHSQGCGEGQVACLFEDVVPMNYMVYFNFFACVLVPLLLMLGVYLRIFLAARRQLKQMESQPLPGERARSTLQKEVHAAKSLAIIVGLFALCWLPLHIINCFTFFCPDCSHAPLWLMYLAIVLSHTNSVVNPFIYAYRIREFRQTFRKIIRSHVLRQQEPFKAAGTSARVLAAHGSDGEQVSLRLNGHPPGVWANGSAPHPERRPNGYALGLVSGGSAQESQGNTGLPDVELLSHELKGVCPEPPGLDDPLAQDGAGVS

With `CCNC(=O)[C@H]1O[C@@H](n2cnc3c(N)ncnc32)[C@H](O)[C@@H]1O`, the results for the inhibition in test [1] and in test [2] were 83.3% and 98%, respectively.
As to `O=C(CCCCCNC(=O)COc1ccc(/C=C/C2=[N+]3C(=Cc4ccc(-c5cccs5)n4[B-]3(F)F)C=C2)cc1)NCCCCNc1ncnc2c1ncn2[C@@H]1O[C@H](CO)[C@@H](O)[C@H]1O`, the inhibition (usually the drop in the measured response relative to a control, in per cent) in [1] worked out at 48.1%; in test [2], 96%. In addition, binding at Adenosine receptor A1 [3] was put at a Kd of 224 nM. In addition, the Ratio in test [4] was 1.64. The EC50 (in general, the midpoint of the concentration-response curve) at Adenosine receptor A1 [5] is 5.13 nM.
For the molecule `CCNC(=O)[C@H]1O[C@@H](n2cnc3c(NCCCCCCCCNC(=O)CCCCCNC(=O)COc4ccc(/C=C/C5=[N+]6C(=Cc7ccc(-c8cccs8)n7[B-]6(F)F)C=C5)cc4)ncnc32)[C@H](O)[C@@H]1O`, the inhibition in test [2] stood at 77%. In addition, on Adenosine receptor A1 [5], the EC50 is 12 nM.
The like results for `CCNC(=O)[C@H]1O[C@@H](n2cnc3c(NCCCCCNC(=O)CCCCCNC(=O)COc4ccc(/C=C/C5=[N+]6C(=Cc7ccc(-c8cccs8)n7[B-]6(F)F)C=C5)cc4)ncnc32)[C@H](O)[C@@H]1O` were, in that order, 96% and 0.708 nM.
On to `CCNC(=O)[C@H]1O[C@@H](n2cnc3c(NCCCNC(=O)CCCCCNC(=O)COc4ccc(/C=C/C5=[N+]6C(=Cc7ccc(-c8cccs8)n7[B-]6(F)F)C=C5)cc4)ncnc32)[C@H](O)[C@@H]1O`, for which the inhibition in [1] is 50.9%; in [2] it was 92%. Besides, at Adenosine receptor A1 [3], the Kd (usually a measure of binding affinity in units of concentration) was 245 nM. Also, in test [4], the Ratio turned out to be 2.55. Moreover, the EC50 at Adenosine receptor A1 [5] was 0.692 nM.
In the case of `CCNC(=O)[C@H]1O[C@@H](n2cnc3c(NCCCCNC(=O)CCCCCNC(=O)COc4ccc(/C=C/C5=[N+]6C(=Cc7ccc(-c8cccs8)n7[B-]6(F)F)C=C5)cc4)ncnc32)[C@H](O)[C@@H]1O`, the EC50 was 2.69 nM on Adenosine receptor A3; 174 nM on Adenosine receptor A2a; 2040 nM on Adenosine receptor A2b; 3.39 nM at Adenosine receptor A1 [6]; 3.39 nM on Adenosine receptor A1 [5]. Besides, the inhibition in [1] was 49.3%; in test [2], 99%. Binding at Adenosine receptor A1 [3] was characterised by a dissociation constant (Kd) of 158 nM. For the same molecule, the Ratio in [4] came out at 1.67.
